How the values were obtained:
MRC5 = assay: Cytotoxicity against MRC5 cells; type: cell-based, Homo sapiens; details: for IC50: Homo sapiens, MRC5
Outline: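 MRC5 cells were cultured for 5 days in the presence of drug, with viability read by colorimetric MTT. IC50 was taken from the concentration–response curve and is the mean of three independent experiments.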

Plasmodium falciparum [1] = assay: Antiplasmodial activity against Plasmodium falciparum FcB1; type: functional, organism-based
Outline: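 P. falciparum FcB1 (chloroquine-resistant) was kept in continuous culture in human erythrocytes. Growth inhibition was read by [³H]hypoxanthine incorporation. IC50 was taken from the drug concentration–response curve and is the mean of three independent experiments.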

[2] = Selectivity index, ratio of IC50 for MRC5 cells to IC50 for Plasmodium falciparum FcB1; type: functional
Outline: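 Ratio of MRC5 IC50 to P. falciparum FcB1 IC50. MRC5 IC50 came from a 5-day drug exposure read by MTT. Parasite IC50 came from [³H]hypoxanthine incorporation in erythrocyte cultures. Both were taken from concentration–response curves as means of three independent experiments.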

Plasmodium falciparum [3] = assay: Antiplasmodial activity against Plasmodium falciparum D6; type: functional, organism-based
Plasmodium falciparum [4] = assay: Antiplasmodial activity against chloroquine-resistant Plasmodium falciparum K1; type: functional, organism-based
Outline: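 Parasites kept in continuous culture on human erythrocytes; growth measured by [3H]hypoxanthine incorporation. IC50 taken from the drug concentration–response curve, mean of three independent experiments.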

Plasmodium yoelii [5] = assay: Antiplasmodial activity as reduced parasitaemia against Plasmodium yoelii N67 infected Swiss mice (Mus musculus) at 10 mg/kg peroral dose; type: functional; details: route oral
Outline: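 4-day suppressive test in P. yoelii nigeriensis N67-infected mice, five per group. Dosing oral, once daily from day 0, 0.5 ml/mouse. Untreated group received vehicle only. Parasitemia read on day 4 from Diff Quick-stained blood smears. Percent inhibition calculated against untreated mice. Deaths counted at day 14.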

Plasmodium falciparum [6] = assay: In vitro antiplasmodial activity against Plasmodium falciparum Thai
Plasmodium yoelii [7] = assay: Antiplasmodial activity as reduced parasitaemia against Plasmodium yoelii N67 infected Swiss mice (Mus musculus) at 50 mg/kg peroral dose; type: functional; details: route oral
Outline: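 Peters 4-day suppressive test in mice infected with P. yoelii nigeriensis N67. Compound was given orally (0.5 ml) daily from day 0, at 10 or 50 mg/kg as per line. Groups had five mice, with a vehicle-only untreated group. Day-4 parasitemia was counted on Diff Quick-stained blood smears. % inhibition was calculated against untreated mice.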

| SMILES | IC50 (Plasmodium falciparum [1]) [µM] | IC50 (Plasmodium falciparum [3]) [µM] | IC50 (MRC5) [µM] | Ratio IC50 [2] | also measured |
| --- | --- | --- | --- | --- | --- |
| COc1ccc(-c2cc(=O)c3c(O)cc(OCC(=O)N4CCN(Cc5ccc(OC)c(OC)c5OC)CC4)cc3o2)cc1OCC(=O)N1CCN(Cc2ccc(OC)c(OC)c2OC)CC1 | – | 0.18 | 1 | – | – |
| COc1ccc(-c2cc(=O)c3c(O)cc(OCC(=O)N4CCN(Cc5ccc(OC)c(OC)c5OC)CC4)cc3o2)cc1O | – | 5.3 | – | – | – |
| COc1ccc(CN2CCN(C(=O)COc3ccc4c(=O)cc(-c5ccccc5)oc4c3)CC2)c(OC)c1OC | 13 | – | – | – | – |
| CCOC(=O)COc1cc(-c2cc(=O)c3c(O)cc(OCC(=O)N4CCN(Cc5ccc(OC)c(OC)c5OC)CC4)cc3o2)ccc1OC | 1 | 0.5 | > 70 | >140 | IC50 (Plasmodium falciparum [4]): 13 µM; inhibition in vivo at 10 mg/kg (Plasmodium yoelii [5]): 27.1%; IC50 (Plasmodium falciparum [6]): 13 µM; inhibition in vivo at 50 mg/kg (Plasmodium yoelii [7]): 43.1% |
| COc1ccc(-c2cc(=O)c3c(O)cc(OCC(=O)N4CCN(Cc5ccc(OC)c(OC)c5OC)CC4)cc3o2)cc1OC1CCCC1 | 2.8 | – | > 150 | >53 | – |
| CCOC(=O)COc1cc(OCC(=O)N2CCN(Cc3ccc(OC)c(OC)c3OC)CC2)c2c(=O)cc(-c3ccc(OC)c(OCC(=O)OCC)c3)oc2c1 | – | 5.4 | – | – | – |
| CCCCCCOc1cc(-c2cc(=O)c3c(O)cc(OCC(=O)N4CCN(Cc5ccc(OC)c(OC)c5OC)CC4)cc3o2)ccc1OC | 3.9 | – | – | – | – |
| CCOC(=O)COc1cc(-c2cc(=O)c3c(O)cc(OCC(=O)N4CC[N+](C)(Cc5ccc(OC)c(OC)c5OC)CC4)cc3o2)ccc1OC | 41 | – | – | – | – |
| CCOC(=O)COc1cc(-c2cc(=O)c3c(O)cc(OCCN4CCN(Cc5ccc(OC)c(OC)c5OC)CC4)cc3o2)ccc1OC | 4.3 | – | 18 | 4.2 | – |
| CCOC(=O)COc1cc(-c2cc(=O)c3c(O)cc(OCC(=O)N4CCN(Cc5ccc(O)c(OC)c5OC)CC4)cc3o2)ccc1OC | 0.6 | – | 10 | 16.7 | IC50 (Plasmodium falciparum [4]): 0.4 µM; IC50 (Plasmodium falciparum [6]): 1.2 µM |
| CCN(CC)CCCC(C)Nc1ccnc2cc(Cl)ccc12 (stereo unspecified) [CHLOROQUINE] | – | – | – | – | Activity (MRC5; human, mrc5): Active |
| CCOC(=O)COc1cc(-c2cc(=O)c3c(O)cc(OCC(=O)N4CCN(Cc5ccc(OCc6ccccc6)c(OC)c5OC)CC4)cc3o2)ccc1OC | 2.8 | – | 10 | 3.6 | – |
| COc1ccc(-c2cc(=O)c3c(O)cc(OCC(=O)N4CCN(Cc5ccc(OC)c(OC)c5OC)CC4)cc3o2)cc1OCC(=O)OC(C)(C)C | 1.7 | – | > 140 | >82 | IC50 (Plasmodium falciparum [4]): 1.4 µM; IC50 (Plasmodium falciparum [6]): 1.5 µM |
| COc1ccc(CN2CCN(C(=O)COc3ccc4c(=O)cc(-c5cc(C(C)(C)C)c(O)c(C(C)(C)C)c5)oc4c3)CC2)c(OC)c1OC | 1.2 | – | > 150 | >125 | IC50 (Plasmodium falciparum [4]): 0.4 µM; inhibition in vivo at 10 mg/kg (Plasmodium yoelii [5]): 24.1%; IC50 (Plasmodium falciparum [6]): 0.9 µM; inhibition in vivo at 50 mg/kg (Plasmodium yoelii [7]): 38.5% |
| COc1ccc(CN2CCN(C(=O)COc3cc(O)c4c(=O)cc(-c5ccccc5)oc4c3)CC2)c(OC)c1OC | 14 | – | – | – | – |
| CCOC(=O)COc1cc(-c2cc(=O)c3c(O)cc(OCC(=O)N4CCN(C(=O)OC(C)(C)C)CC4)cc3o2)ccc1OC | 1.8 | – | 3.8 | 2.1 | – |
| CCOC(=O)COc1cc(-c2cc(=O)c3c(O)cc(OCC(=O)N4CCN(C)CC4)cc3o2)ccc1OC | 26 | – | – | – | – |
| CCOC(=O)COc1cc(-c2cc(=O)c3c(O)cc(OCC(=O)N4CC[N+]([O-])(Cc5ccc(OC)c(OC)c5OC)CC4)cc3o2)ccc1OC | 19 | – | – | – | – |

The next lines start with results.

| IC50 (Plasmodium falciparum [1]) [µM] | IC50 (Plasmodium falciparum [3]) [µM] | SMILES | IC50 (MRC5) [µM] | Ratio IC50 [2] | also measured |
| --- | --- | --- | --- | --- | --- |
| 1.9 | – | CCOC(=O)COc1cc(-c2cc(=O)c3c(O)cc(OCC(=O)N4CCN(Cc5c(OC)cc(OC)cc5OC)CC4)cc3o2)ccc1OC | 9.5 | 5 | – |
| – | 2.4 | CCOC(=O)COc1cc(-c2cc(=O)c3c(O)cc(OCC(=O)N4CCN(Cc5cccc(OC)c5OC)CC4)cc3o2)ccc1OC | – | – | – |
| – | 6 | CCOC(=O)COc1cc(-c2cc(=O)c3c(O)cc(OCC(=O)N4CCN(Cc5ccc(Cl)cc5)CC4)cc3o2)ccc1OC | – | – | – |
| 8.9 | – | CCOC(=O)COc1cc(-c2cc(=O)c3c(O)cc(OCC(=O)N4CCN(Cc5ccc(OC)cc5)CC4)cc3o2)ccc1OC | – | – | – |
| – | 4.7 | CCOC(=O)COc1cc(-c2cc(=O)c3c(O)cc(OCC(=O)N4CCN(Cc5ccc(OC)c(OC)c5)CC4)cc3o2)ccc1OC | – | – | – |
| – | 6.2 | CCOC(=O)COc1cc(O)c2c(=O)cc(-c3ccc(OC)c(OCC(=O)N4CCN(Cc5ccc(OC)c(OC)c5OC)CC4)c3)oc2c1 | – | – | – |
| – | 9.5 | CCOC(=O)COc1cc(-c2cc(=O)c3c(O)cc(OCC(=O)N4CCN(Cc5ccccc5)CC4)cc3o2)ccc1OC | – | – | – |
| – | 4 | CCOC(=O)COc1cc(-c2cc(=O)c3c(O)cc(OCC(=O)N4CCN(Cc5cc(OC)c(OC)c(OC)c5)CC4)cc3o2)ccc1OC | – | – | – |
| 1.7 | – | CCOC(=O)COc1cc(-c2cc(=O)c3c(O)cc(OCC(=O)N4CCN(Cc5ccc(OC)cc5OC)CC4)cc3o2)ccc1OC | 5.6 | 3.3 | – |
